Measured values from article PMC7797712 (Medicinal Chemistry Research, 2021).
pEC50: −log10 of the molar value.

Key:
[1] = target: HBV core protein (Hepatitis B virus genotype D subtype ayw, UniProt P03146); assay: Western blot assay of HBV core protein dephosphorylation in AML12HBV_DE11 cells; format: cell-based; conditions: 30 h, ENAN-34017 2 µM, Bay 41-4109 2 µM, entecavir 1 µM
In short: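 Controls: cells kept with tetracycline, or tetracycline-free and mock treated. Test cells tetracycline-free, treated 30 h, then lysed in LDS loading buffer and boiled 100 °C for 20 min. Run on 12% Bis-Tris gel in MOPS buffer, transferred to PVDF. Hyper-phosphorylated and dephosphorylated/hypophosphorylated core protein detected by western blot; β-actin loading control.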

[2] = test system: HBV replication in HepDES19 cells; assay: Antiviral assay in HepDES19 cells; format: cell-based; conditions: Hepatitis B virus, HepDES19, read-out: EC50, inhibition of HBV-DNA replication
In short: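 HepG2-derived line with a tetracycline-inducible, envelope-deficient HBV genome; seeded in 24-well plates and kept tetracycline-free for 2 days. Then mock or twofold serial dilution for a further 4 days. Cytoplasmic HBV core DNA extracted and measured by qPCR. EC50 from regression on biologically triplicate experiments, two independent experiments.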

[3] = test system: AML12HBV10 cells; assay: Cytotoxicity assay in AML12HBV10 cells; format: cell-based, mouse
In short: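 Cells treated in tetracycline-free medium, as in the antiviral assay, with twofold serial dilution from 50 to 1.56 µM for 48 h. Viability checked by microscopy and measured by MTT. CC50 = concentration reducing viability by 50%.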

[4] = test system: cytoplasmic HBV-DNA replication in AML12HBV10 cells; assay: Antiviral assay in AML12HBV10 cells; format: cell-based, hepatitis B virus; conditions: for Anti-HBV potency compared with 27 (58031), in words: SAR statement of the text
In short: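 AML12-derived mouse hepatocyte line carrying a tetracycline-inducible, envelope-deficient HBV genome; seeded at 2 × 10^4 cells/well in tetracycline-free medium. Next day, mock or twofold serial dilution (10 to 0.08 µM) for 48 h. Cells lysed in Tris-HCl pH 7.5/EDTA/NaCl/1% NP-40. Half the lysate NaOH-denatured, neutralised, dot-blotted and hybridised with 32P-labelled HBV minus-strand riboprobe. Phosphorimager quantification; EC50 = concentration reducing HBV DNA by 50%.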

Sequence of HBV core protein (P03146 whole entry): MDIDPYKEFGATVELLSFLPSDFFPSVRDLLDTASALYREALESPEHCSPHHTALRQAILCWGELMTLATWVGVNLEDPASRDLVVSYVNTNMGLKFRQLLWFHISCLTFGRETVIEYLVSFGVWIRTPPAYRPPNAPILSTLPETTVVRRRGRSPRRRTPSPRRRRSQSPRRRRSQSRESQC

| SMILES | Effect on Cp dephosphorylation [1] | Anti-HBV potency compared with 27 (58031), in words ([4]; AML12HBV10 cells) | also measured |
| --- | --- | --- | --- |
| O=C1CCN(C(=O)Nc2ccc(F)c(Cl)c2)CN1Cc1ccc(F)cc1F [Compound 27, N-(3-chloro-4-fluorophenyl)-3-(2,4-difluorobenzyl)-4-oxotetrahydropyrimidine-1(2H)-carboxamide] | inhibited Cp dephosphorylation | – | pEC50 [2]: 6.08; Cytotoxicity at 50 μM [3]: no cytotoxicity; EC50 (50% inhibitory concentration of cytoplasmic HBV-DNA replication) ([4]; AML12HBV10 cells, 48 h treatment, dot-blot hybridization): submicromolar; Potency increase relative to 21 ([4]; AML12HBV10 cells, EC50 ratio): fourfold potency increase; pEC50 ([4]; Hepatitis B virus, AML12HBV10, 48 h, read-out: EC50 (50% inhibitory concentration of cytoplasmic HBV-DNA replication)): 6.28 |
| O=C(NC1CN(C(=O)Nc2ccc(F)c(Cl)c2)CN(Cc2ccc(F)cc2F)C1=O)c1ccc(F)cc1F (stereo not shown) [Compound 53, N-(3-chloro-4-fluorophenyl)-5-(2,4-difluorobenzamido)-3-(2,4-difluorobenzyl)-4-oxotetrahydropyrimidine-1(2H)-carboxamide] | – | comparable or slightly better potencies | – |
| Cc1ccc(S(=O)(=O)NC2CN(C(=O)Nc3ccc(F)c(Cl)c3)CN(Cc3ccc(F)cc3F)C2=O)cc1 (stereo not shown) [Compound 54, N-(3-chloro-4-fluorophenyl)-3-(2,4-difluorobenzyl)-5-(4-methylphenylsulfonamido)-4-oxotetrahydropyrimidine-1(2H)-carboxamide] | – | comparable or slightly better potencies | – |
| C=CC(=O)NC1CN(C(=O)Nc2ccc(F)c(Cl)c2)CN(Cc2ccc(F)cc2F)C1=O (stereo not shown) [Compound 55, 5-acrylamido-N-(3-chloro-4-fluorophenyl)-3-(2,4-difluorobenzyl)-4-oxotetrahydropyrimidine-1(2H)-carboxamide] | – | comparable or slightly better potencies | – |
| C=C1[C@H](CO)[C@@H](O)C[C@@H]1n1cnc2c(=O)[nH]c(N)nc21 [entecavir, reference compound] | did not affect Cp dephosphorylation | – | – |
